Calls of active or inactive are those of the source. The rule behind the calls is not given here.
Key:
[1] = (§1) Toxicity in BALB/c mouse infected with Trypanosoma cruzi MHOM/Pe/2011/Arequipa;DTU 5 bloodstream trypomastigote assessed as decrease in serum creatine kinase muscle to brain ratio level in acute phase at 20 mg/kg/day, po administered for 5 consecutive days starting from day 8 post infection and measured at day 14 post infection by biochemical analysis relative to control; format: organism-based; set-up: scale not given: the % may be the effect or the level left; conditions: in vivo
How it was run: (§2)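 Female BALB/c mice (10–12 weeks, 14–20 g; groups of three) were infected i.p. with 5 × 10^5 Arequipa bloodstream trypomastigotes. Dosing was oral at 20 mg/kg/day for 5 days, from day 8 pi (acute) or day 70 pi (chronic), as a 2 mg/ml suspension in 5% DMSO/0.5% HPMC; controls received vehicle. Cyclophosphamide 200 mg/kg i.p. was given at day 80 pi. Serum was collected 2 days post-treatment and at necropsy by cardiac puncture and compared with infected untreated controls.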

[2] = Toxicity in BALB/c mouse infected with Trypanosoma cruzi MHOM/Pe/2011/Arequipa;DTU 5 bloodstream trypomastigote assessed as decrease in serum creatine kinase muscle to brain ratio level in chronic phase at 20 mg/kg/day, po administered for 5 consecutive days starting from day 70 post infection measured on day 100 post infection relative to control; format: organism-based; set-up: scale not given: the % may be the effect or the level left; conditions: in vivo; how it was run: as §2
Trypanosoma cruzi [3] = assay: Antitrypanosomal activity against bloodstream trypomastigote stage of Trypanosoma cruzi MHOM/Pe/2011/Arequipa; DTU 5 isolated from parasite infected BALB/c Albino mouse cardiac cells after 24 hrs by Neubauer chamber based cell counting method; format: functional, organism-based; conditions: DTU 5, 24 h
How it was run: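 Bloodstream trypomastigotes were taken by cardiac puncture from infected BALB/c mice and diluted in RPMI + 10% heat-inactivated FBS. At 2 × 10^6/mL they were exposed to 3.1–50.0 µM (lower where needed) for 24 h at 37 °C, 5% CO2, and counted in a Neubauer chamber. Triplicates, at least three experiments; IC50 by nonlinear regression.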

[4] = Selectivity index, ratio of IC50 for African green monkey Vero cells to IC50 for Trypanosoma cruzi TINF/CH/1956/Tulahuen;DTU 6 trypomastigote forms; format: toxicity; conditions: read-out: Selectivity Index
How it was run: (§3)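 Bloodstream trypomastigotes were taken from BALB/c mice by cardiac puncture and diluted in RPMI with 10% FBS at 2 × 10^6/mL. They were incubated with 3.1–50.0 µM for 24 h at 37 °C in 5% CO2 and counted in a Neubauer chamber. Triplicate, at least three experiments; nonlinear regression.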

Trypanosoma cruzi [5] = assay: (§4) Antitrypanosomal activity against Trypanosoma cruzi MHOM/Pe/2011/Arequipa;DTU 5 bloodstream trypomastigotes infected in BALB/c mouse assessed as reduction in serum Ig-G level in acute phase at 20 mg/kg/day, po administered for 5 consecutive days starting from day 8 post infection and measured at day 79 post infection by ELISA; format: functional, organism-based
How it was run: (§5)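 Sera came from infected BALB/c mice (three per group) dosed orally at 20 mg/kg/day for 5 days. Sampling points: 2 days after treatment, the day before immunosuppression (acute only) and necropsy day. Anti-T. cruzi IgG was measured by indirect ELISA using parasite Fe-SOD as antigen, read as OD at 492 nm.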

Trypanosoma cruzi [6] = assay: (§6) Antitrypanosomal activity against Trypanosoma cruzi MHOM/Pe/2011/Arequipa;DTU 5 bloodstream trypomastigote infected in BALB/c mouse assessed as parasite-free brain in acute phase at 20 mg/kg/day, po administered for 5 consecutive days starting from day 8 post infection followed by cyclophosphamide induced immunosuppression on day 80 post infection measured after day 100 post infection by PCR method relative to control; format: functional
How it was run: (§7)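 Female BALB/c mice (10–12 weeks, three per group) were infected i.p. with 5 × 10^5 Arequipa bloodstream trypomastigotes. Dosing was oral, 20 mg/kg/day for 5 days, as a suspension in 5% DMSO/0.5% HPMC. Cyclophosphamide 200 mg/kg i.p. was given at day 80 pi. At necropsy (day 100) tissues were tested by PCR on the splice leader region (primers TC/TC1, 300 bp). Scored as x/3 mice positive.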

Trypanosoma cruzi [7] = assay: Antitrypanosomal activity against Trypanosoma cruzi TINF/CH/1956/Tulahuen;DTU 6 amastigote forms measured after 72 hrs by Giemsa staining based assay; format: functional, organism-based; conditions: TINF/CH/1956/Tulahuen;DTU 6, 72 h
How it was run: (§8)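 Vero cells (1 × 10^4/well, on coverslips) left to adhere 24 h at 37 °C, 5% CO2, then infected with trypomastigotes at MOI 10:1 for 24 h. Free parasites were removed by three PBS washes. Compounds at 3.1, 6.25, 12.5, 25 and 50 µM were incubated 72 h, and amastigotes were counted after Giemsa staining. Triplicates, two separate experiments; IC50 by nonlinear regression.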

Trypanosoma cruzi [8] = assay: as §6, with “as parasite-free heart in chronic” for “as parasite-free brain in acute”, “heart in chronic phase at” for “brain in acute phase at”, “from day 70 post infection” for “from day 8 post infection”; format: functional; how it was run: as §7
Trypanosoma cruzi [9] = assay: Antitrypanosomal activity against Trypanosoma cruzi IRHOD/CO/2008/SN3;DTU 1 amastigote forms measured after 72 hrs by Giemsa staining based assay; format: functional, organism-based; conditions: IRHOD/CO/2008/SN3;DTU 1, 72 h; how it was run: as §8
Trypanosoma cruzi [10] = assay: as §6, with “adipose tissue” for “brain”; format: functional; how it was run: as §7
Trypanosoma cruzi [11] = assay: Trypanocidal activity against Trypanosoma cruzi trypomastigote form infected in African green monkey Vero cells measured after 48 hrs by resazurin dye based assay; format: functional, organism-based
Trypanosoma cruzi [12] = assay: as §6, with “as parasite-free adipose tissue in chronic” for “as parasite-free brain in acute”, “tissue in chronic phase at” for “brain in acute phase at”, “from day 70 post infection” for “from day 8 post infection”; format: functional; how it was run: as §7
[13] = Selectivity index, ratio of IC50 for African green monkey Vero cells to IC50 for Trypanosoma cruzi IRHOD/CO/2008/SN3;DTU 1 trypomastigote forms; format: toxicity; conditions: read-out: Selectivity Index; how it was run: as §3
Trypanosoma cruzi [14] = assay: as §4, with “chronic” for “acute”, “70 post infection followed by cyclophosphamide induced immunosuppression on day 80” for “8”, “100” for “79”; format: functional, organism-based; how it was run: as §5
Trypanosoma cruzi [15] = assay: as §6, with “brain in chronic phase at” for “brain in acute phase at”, “from day 70 post infection” for “from day 8 post infection”; format: functional; how it was run: as §7
[16] = Selectivity index, ratio of IC50 for African green monkey Vero cells to IC50 for Trypanosoma cruzi TINF/CH/1956/Tulahuen;DTU 6; format: toxicity; conditions: read-out: Selectivity Index
How it was run: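 SI = Vero IC50 / epimastigote IC50. Vero cells were grown in RPMI-1640 with 10% FBS, seeded at 0.8 × 10^4 cells/well, exposed to 10.0–200.0 µM for 72 h, then given MTT for 4 h. Epimastigotes were grown in MTL with 10% FBS at 28 °C, 5 × 10^5/mL, exposed to 6.3–50 µM for 48 h, then resazurin for 24 h (570/600 nm). IC50s came from nonlinear regression.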

[17] = as §1, with “uric acid” for “creatine kinase muscle to brain ratio”; format: organism-based; set-up: scale not given: the % may be the effect or the level left; conditions: in vivo; how it was run: as §2
Trypanosoma cruzi [18] = assay: Antitrypanosomal activity against Trypanosoma cruzi IRHOD/CO/2008/SN3;DTU 1 epimastigotes measured after 72 hrs by Neubauer hemocytometer; format: functional, organism-based; conditions: IRHOD/CO/2008/SN3;DTU 1, 72 h

## O=C(Cn1ccnc1[N+](=O)[O-])NCc1ccccc1 [BENZNIDAZOLE]
[1]
  Activity: <= 30%
[2]
  Activity: <= 10%
Trypanosoma cruzi [3]
  IC50: 6.2 µM
[4]
  selectivity ratio: > 29.9
Trypanosoma cruzi [5]
  Activity: Active
Trypanosoma cruzi [6]
  Activity: 25%
Trypanosoma cruzi [7]
  IC50: 3.9 µM
Trypanosoma cruzi [8]
  Activity: 38%
Trypanosoma cruzi [9]
  IC50: 4.4 µM
Trypanosoma cruzi [10]
  Activity: 25%
Trypanosoma cruzi [11]
  IC50: 4.1 µM
Trypanosoma cruzi [12]
  Activity: 38%
[13]
  selectivity ratio: > 6
Trypanosoma cruzi [14]
  Activity: Active
Trypanosoma cruzi [15]
  Activity: 38%
[16]
  selectivity ratio: > 7.9
[17]
  Activity: <= 30%
Trypanosoma cruzi [18]
  IC50: 15.3 µM

## O=C(CCN1CCN(c2ccc(Cl)cc2)CC1)c1ccc(O)cc1
[1]
  Activity: <= 30%
[2]
  Activity: <= 20%
Trypanosoma cruzi [3]
  IC50: 0.7 µM
[4]
  selectivity ratio: 49.6
Trypanosoma cruzi [5]
  Activity: Active
Trypanosoma cruzi [6]
  Activity: 50%
Trypanosoma cruzi [7]
  IC50: 3 µM
Trypanosoma cruzi [8]
  Activity: 63%
Trypanosoma cruzi [9]
  IC50: 4.5 µM
Trypanosoma cruzi [10]
  Activity: 50%
Trypanosoma cruzi [11]
  IC50: 6.8 µM
Trypanosoma cruzi [12]
  Activity: 63%
[13]
  selectivity ratio: 50.9
Trypanosoma cruzi [14]
  Activity: Active
Trypanosoma cruzi [15]
  Activity: 63%
[16]
  selectivity ratio: 9.8
[17]
  Activity: <= 10%
Trypanosoma cruzi [18]
  IC50: 12.1 µM

## O=C(CCN1CCN(c2ccc(C(F)(F)F)cc2)CC1)c1ccc(O)cc1
[1]
  Activity: <= 30%
[2]
  Activity: <= 30%
Trypanosoma cruzi [3]
  IC50: 0.9 µM
[4]
  selectivity ratio: 45.7
Trypanosoma cruzi [5]
  Activity: Active
Trypanosoma cruzi [6]
  Activity: 13%
Trypanosoma cruzi [7]
  IC50: 3.9 µM
Trypanosoma cruzi [8]
  Activity: 50%
Trypanosoma cruzi [9]
  IC50: 6.6 µM
Trypanosoma cruzi [10]
  Activity: 13%
Trypanosoma cruzi [11]
  IC50: 9.4 µM
Trypanosoma cruzi [12]
  Activity: 50%
[13]
  selectivity ratio: 51
Trypanosoma cruzi [14]
  Activity: Active
Trypanosoma cruzi [15]
  Activity: 50%
[16]
  selectivity ratio: 7.2
[17]
  Activity: <= 20%
Trypanosoma cruzi [18]
  IC50: 12.6 µM

— ChEMBL document CHEMBL4402517, “Rational modification of Mannich base-type derivatives as novel antichagasic compounds: Synthesis, in vitro and in vivo evaluation” (Bioorg Med Chem, 2019)
